Laboratory results from the EternaBench riboswitch data.

Test system: MS2 coat protein
Assay: apparent Kd, MS2 coat protein; higher = weaker binding; RNA-MaP array; FMN 200 µM where present
Summary of the method: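 The apparent Kd is the median of filtered binding-curve fits, one per cluster, to green signal normalised to red-channel RNA signal and control-cluster median Fmax. The clusters were on Illumina sequencing chips, and stalled E. coli RNA polymerase had transcribed the designs on them. Titration used SNAP-549-labelled MS2 coat protein from 0.7 or 1.5 nM, doubling to 3 µM, without and then with constant ligand, in 100 mM Tris-HCl pH 7.5, 80 mM KCl, 4 mM MgCl2, BSA, DTT, yeast tRNA and Tween-20.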

[1] = designed as: ON switch for flavin mononucleotide, no ligand
[2] = ligand present: flavin mononucleotide, designed as: ON switch for flavin mononucleotide
[3] = designed as: OFF switch for flavin mononucleotide, no ligand
[4] = ligand present: flavin mononucleotide, designed as: OFF switch for flavin mononucleotide

## CGUUGACAUGAGGAUCACCCAUGUCAGAUUUGGUCAGGAUAUGGUGUGGUUUGGCUAUUGCCAGAAGGGACGUUUG
[1]
  apparent Kd: 92.1 nM
[2]
  apparent Kd: 58.5 nM

## CGUUGAUAAUAUCUUCACAUGAGGAUCACCCAUGUCGCUCGACAGGAUAUAUUUGAUUUGUUUAAGUAGAAGGGUCGCAGAUGC
[1]
  apparent Kd: 157 nM
[2]
  apparent Kd: 130 nM

## CGUUUUAAACAAGGAUAUCAUUUGUGUACAAGUUUUACAUGAGGAUCACCCAUGUUAAAUGGUUUUGAGAAGGUGUUUAGAACG
[1]
  apparent Kd: 31.1 nM
[2]
  apparent Kd: 25 nM

## CUAAAUCAUGUAGGAUAUGCGUGGCGAAGCUAUGCAGAAGGACAUGAGGAUCACCCAUGUCUAUCCGUCUGCGUACAGACGGAA
[3]
  apparent Kd: 25.1 nM
[4]
  apparent Kd: 186 nM

## CUAAAUCAUGUAGGAUAUGCGUGGCGAAGCUAUGCAGAAGGACAUGAGGAUCACCCAUGUCUUUCCGUCUGCGUACAGACGGAA
[3]
  apparent Kd: 28.6 nM
[4]
  apparent Kd: 282 nM

## CUACCUUAUGAGAAGGCGAUCAUGAAACAUGAUCGAGGAUAUCAUGUAAACAUGAGGAUCACCCAUGUAUGGGUAUUAUGGUAG
[1]
  apparent Kd: 331 nM
[2]
  apparent Kd: 40.4 nM

## CUACCUUAUGAGAAGGCGAUCAUGAAACAUGAUCGAGGAUAUCAUGUAAACAUGAGGAUCACCCAUGUAUGGGUAUUAUGGUAU
[1]
  apparent Kd: 91.5 nM
[2]
  apparent Kd: 25.4 nM

## CUACGAGCGCCACAGGAUAUACUGAGACUCACAUGAGGAUCACCCAUGUCCAAUUCUCCCAAAUAGUAGAAGGGUGACGCGCUCG
[1]
  apparent Kd: 699 nM
[2]
  apparent Kd: 53.3 nM

## CUAGCAACAUGAGGAUCACCCAUGUAGGAUAUCGCUAUUGUAAUCAUGAAACAUGAUUACAAUAGCGAGAAGGACAUAUGCUAC
[3]
  apparent Kd: 9.59 nM
[4]
  apparent Kd: 11 nM

## CUAGCUAUCGGAGGAUAUUCAUAGCCGAAAGGCACAUGAGGAUCACCCAUGUGCGGAAACGCUUGGGAGAAGGCCGAUAGCUAG
[1]
  apparent Kd: 25.7 nM
[2]
  apparent Kd: 15.2 nM

## CUAGUACAUGAGGAUCACCCAUGUCAGGAUAUUGGAUAUGCCUUGGAAAACAUGUUUACAAGAAGGGACUAUAG
[3]
  apparent Kd: 19.1 nM
[4]
  apparent Kd: 19.6 nM

## CUAGUUGUCGCAGGAUAUGCCCGCUGGUUGGAGGCAGAAGGGUGACACCAAAUAUUAUACAUGAGGAUCACCCAUGUCGCCAGC
[1]
  apparent Kd: 21.4 nM
[2]
  apparent Kd: 20.6 nM

## CUAUAGAUAUGAGGAUAUGUAUAUCCAACAUGAGGAUCACCCAUGUUGAUGAUCACGUAUGUAAAGCAGAAGGCAUAUCUAUAG
[2]
  apparent Kd: 6.41 nM

## CUAUAUUAGUAGAAGGACGGAGAGUAUGUAGUCGUAGGAUAUACAUAAGACAUGAGGAUCACCCAUGUGUGUAUGUUGGGUAUG
[3]
  apparent Kd: 9.66 nM
[4]
  apparent Kd: 8.03 nM

## CUAUCGUUGCAGAAGGUUAAAUAAUUUCUCAUCAUGUUUACAUGAGGAUCACCCAUGUAUUUGUUGAAGGAUAUGCAAGUGUUG
[3]
  apparent Kd: 8.67 nM
[4]
  apparent Kd: 7.92 nM

## CUAUGAAGAAUAGGAUAUUCGAUCAAGAGGAUAGAAGAAGGGUUACAUGAGGAUCACCCAUGUAUGCACAUGAGGAUCCCUUAG
[3]
  apparent Kd: 98.4 nM
[4]
  apparent Kd: 107 nM

## CUAUUCCGAGGAUAUACAUGAGGAUCACCCAUGUCGGGCCUCCGCGUUUAGCGCCUCAGUAGAAGGCGGGUUUC
[3]
  apparent Kd: 19.1 nM
[4]
  apparent Kd: 25.4 nM

## CUAUUCCGAGGAUAUACAUGAGGAUCACCCAUGUCGGGCCUCUGCGUUUAGCGCGAAAGUAGAAGGUGGGUUUC
[3]
  apparent Kd: 34.5 nM
[4]
  apparent Kd: 33.6 nM

## CUCAAACAUGAGGAUCACCCAUGUGUUGUCAUGGGAGGAUAUCUAAGUUCGUUGUAGUCGGGAGAAGGCCUAUGUC
[1]
  apparent Kd: 134 nM
[2]
  apparent Kd: 47.2 nM

## CUCAUGUCAGGAUAUAGCCACAUGAGGAUCACCCAUGUGGACUAGAAGGGACAUGAGGAUCACCCAUGUAUGAA
[3]
  apparent Kd: 11.4 nM
[4]
  apparent Kd: 10.2 nM

## CUCAUGUGAGGAUAUGCUGCUCGUCACGAAAGUGAUGAGUAGCAGAAGGUACAUGAGGAUCACCCAUGUAAAUA
[3]
  apparent Kd: 98.9 nM
[4]
  apparent Kd: 18.8 nM

## CUCAUGUUAGGAUAUGCGCCCAGCCUAGUGGCCGGGCUCUAGCAGAAGGAACAUGAGGAUCACCCAUGUUUGCA
[3]
  apparent Kd: 62.5 nM
[4]
  apparent Kd: 18.6 nM

## CUCCGGCGUGUAGGAUAUGGAUCCGAUUAGGAUCCAGAAGGACAUGAGGAUCACCCAUGUACAUGUAAACAGUCAUCACCGGAC
[3]
  apparent Kd: 8.66 nM
[4]
  apparent Kd: 67.6 nM

## CUCGGACAUGAGGAUCACCCAUGUGAGGAUAUGAUGCGAUCGUCGAAAGACGAUAGCAUCAGAAGGCACAAAUG
[3]
  apparent Kd: 75.6 nM
[4]
  apparent Kd: 301 nM

## CUCGUGUAAGGAUAUGCGAGCCGCGGAAAUACACCGCGGAGGUAGAAGGUACAUGAGGAUCACCCAUGUAAAAC
[3]
  apparent Kd: 25.5 nM
[4]
  apparent Kd: 103 nM

## CUCGUGUGAGGAUAUCUAUUCCACGGACGGGAGUCUUGAUGAGAGAAGGCACAUGAGGAUCACCCAUGUAAUAA
[3]
  apparent Kd: 140 nM
[4]
  apparent Kd: 86.7 nM

## CUCGUGUUAGGAUAUGGAUAGCCGUUUGACGAGCGAGGGCACUAGAAGGAACAUGAGGAUCACCCAUGUAAAAA
[3]
  apparent Kd: 21.3 nM
[4]
  apparent Kd: 21.1 nM

## CUCUCGCGAGGAUAUGAUUUAAGUAACAUGAGGAUCACCCAUGUUUUUCCGUUGUUAUGUUCAGAAGGCGCGUGAU
[3]
  apparent Kd: 44.2 nM
[4]
  apparent Kd: 84.3 nM

## CUCUCUCAUCGAGGAUAUCGAACUUCCACCCUUCGAGAAGGCGACAUGAGGAUCACCCAUGUAAGGAGGACACUCACUCACACA
[3]
  apparent Kd: 22.6 nM
[4]
  apparent Kd: 20.9 nM

## CUCUUACAUGAGGAUCACCCAUGUGUUGUCGUGGGAGGAUAUCCUGGUUCGGUGGCGUUGGGAGAAGGCCUAUGUC
[1]
  apparent Kd: 722 nM
[2]
  apparent Kd: 242 nM

## CUCUUGUUAGGAUAUCAAACUGGCGGCGGAGCCGGCAGUAGUGAGAAGGGACAUGAGGAUCACCCAUGUAAGAA
[3]
  apparent Kd: 81.9 nM
[4]
  apparent Kd: 155 nM

## CUGAGUAGUCAGGAUAUGCUGUACAAAAGUACAGCAGAAGGGAUUACAUGAGGAUCACCCAUGUUGUCUUCAUG
[3]
  apparent Kd: 160 nM
[4]
  apparent Kd: 316 nM

## CUGAUGUCAGGAUAUCGGUGGCUCACUUGUGUGUGCCAGACCGAGAAGGGACAUGAGGAUCACCCAUGUCUUUA
[3]
  apparent Kd: 20.2 nM
[4]
  apparent Kd: 46.2 nM

## CUGAUGUUAGGAUAUCAGGCGCCCGCCACUGGCAAGGCGCAUGAGAAGGGACAUGAGGAUCACCCAUGUAGUAA
[3]
  apparent Kd: 26.3 nM
[4]
  apparent Kd: 55.7 nM

## CUGCCUUAUGUAGGAUAUGCAUAGCGUUGCUAUGCAGAAGGACAUGAGGAUCACCCAUGUAUGUAAUCAAUACAUAUCUGGCAG
[3]
  apparent Kd: 19.8 nM
[4]
  apparent Kd: 122 nM

## CUGCGGGCCAUAGGAUAUGCGCAGAAUUAGCAAGCAGAAGGGUGGAUCGUACAAUAAUAACUACAUGAGGAUCACCCAUGUGCU
[1]
  apparent Kd: 235 nM
[2]
  apparent Kd: 56.1 nM

## CUGCUCCGUGUAGGAUAUGCAUACUCCCAUUAUGCAGAAGGACAUGAGGAUCACCCAUGUAUGUUAUUAUCACGUGUUGCGUAC
[3]
  apparent Kd: 25.7 nM
[4]
  apparent Kd: 92.2 nM

## CUGCUGGAGCUUCGCUUUGGUCGUACAUGAGGAUCACCCAUGUAGGAUAUGGUAAAAUUCGCCUGCUAGAAGGAUAGAGUGGUC
[3]
  apparent Kd: 67.2 nM
[4]
  apparent Kd: 139 nM

## CUGGGAUAGUGGGAUAGGGUUGCCAGAAGGGUCUACAUGAGGAUCACCCAUGUGGGUCCGAGUGGACAGGAUAUGGCGUCCGUA
[3]
  apparent Kd: 12.6 nM
[4]
  apparent Kd: 45.3 nM

## CUGGUGUGAGGAUAUCAGGACACGUAAGCGGGCGUGUCAAAUGAGAAGGCACAUGAGGAUCACCCAUGUGGGAC
[3]
  apparent Kd: 34 nM
[4]
  apparent Kd: 214 nM

## CUGGUUGUCGAGGAUAUGUCCCGGCUCGCAGUCGCAGAAGGCGACACAUGAGGAUCACCCAUGUCGGUUCGCGU
[3]
  apparent Kd: 13.8 nM
[4]
  apparent Kd: 13.3 nM

## CUGGUUGUCGUAGGAUAUGUAGGAUAUUCCUACAUGAGGAUCACCCAUGUUCGCAUGGAAGAAGGACAGAAGGACGAUGACCAU
[1]
  apparent Kd: 1020 nM
[2]
  apparent Kd: 9.16 nM

## CUGUGAUGGAUCCAGAAUUACAACAUGAGGAUCACCCAUGUGCAGGAUAUCGGGUUGAUAGGCGCCGAGAAGGGUAUAAUCACG
[3]
  apparent Kd: 110 nM
[4]
  apparent Kd: 105 nM

## CUGUUAUAGGUCCAUUUUUUCAACAUGAGGAUCACCCAUGUGCAGGAUAUCGUGUUAAUUUUCAUCGAGAAGGGCAUAGUCACG
[3]
  apparent Kd: 30.1 nM
[4]
  apparent Kd: 63.8 nM

## CUGUUCCGUGUAGGAUAUGCAUAUUCCCAUUAUGCAGAAGGACAUGAGGAUCACCCAUGUAUGUUAUUAUCAUGUGUUACAUGC
[3]
  apparent Kd: 44.4 nM
[4]
  apparent Kd: 453 nM

## CUGUUGGGCUCAGGAUAUCGGGUUUAACAUGAGGAUCACCCAUGUCGUCUGCGAAAGCAGAAUCACGAGAAGGGAGACCAGCGA
[1]
  apparent Kd: 13.3 nM
[2]
  apparent Kd: 7.53 nM

## CUUAGACAUGAGGAUCACCCAUGUCAGGAUAUCGUCUACCUGUGGAAACACAGGUAGACGAGAAGGGAUGUGUU
[3]
  apparent Kd: 51.6 nM
[4]
  apparent Kd: 41.4 nM

## CUUAGUAUCUAGGAUAUCUAGUACAUAGUAUCUAGAGAAGGAGAUACAUGAGGAUCACCCAUGUUCUGUGUUCU
[3]
  apparent Kd: 23.9 nM
[4]
  apparent Kd: 68.7 nM

## CUUAUGUGAGGAUAUCAGUAGUAAAAAAAUAAAAUUACUACUGAGAAGGCACAUGAGGAUCACCCAUGUGUCUC
[3]
  apparent Kd: 20.4 nM
[4]
  apparent Kd: 22.2 nM

## CUUAUGUGAGGAUAUGGUGUUGAUCACAGGAAAAAGAUUCUCCAGAAGGCACAUGAGGAUCACCCAUGUAGUGA
[3]
  apparent Kd: 145 nM
[4]
  apparent Kd: 90 nM

## CUUAUGUGAGGAUAUGGUGUUGGCCACAGGGAAAAGGUCCUCCAGAAGGCACAUGAGGAUCACCCAUGUAGUGA
[3]
  apparent Kd: 165 nM
[4]
  apparent Kd: 56.3 nM

## CUUAUGUGAGGAUAUGGUGUUGGUCACAGGAAAAAGAUUCUCCAGAAGGCACAUGAGGAUCACCCAUGUAGUGA
[3]
  apparent Kd: 89.4 nM
[4]
  apparent Kd: 71.2 nM

## CUUCGACAUGAGGAUCACCCAUGUCAGGAUAUUGUGUAUCGGGUUUUUUACGGAUAGGCAAGAAGGGAUGUGUG
[3]
  apparent Kd: 35.6 nM
[4]
  apparent Kd: 34.2 nM

## CUUCGGGCAGGAUAUGCUGUUUGUGACAUGAGGAUCACCCAUGUGAUGCAGUUUGGGUGUGCAGAAGGGCCUGAGU
[3]
  apparent Kd: 54.6 nM
[4]
  apparent Kd: 67.2 nM

## CUUGGCUAGGAGAAGGGCUAGAGUGUGAUAUAUUUGCCCGCGAGCACAUGAGGAUCACCCAUGUAGCAGGAUAUCCAAGCCGGU
[3]
  apparent Kd: 7.4 nM
[4]
  apparent Kd: 17.4 nM

## CUUUAAGUCGAGAAGGACAUGAGGAUCACCCAUGUAGGAUAUCGAUUAGCUUGCAUCCCGAGCCGCAUCGGUGUGACUGGUGGG
[1]
  apparent Kd: 36.5 nM
[2]
  apparent Kd: 7.83 nM
